Values after ≈ are worked out from the molar mass of the structure shown. Active and inactive are the calls of the source. No cut-off for these calls is given here.
Key:
Schistosoma mansoni [1] = test: Antischistosomal activity against adult Schistosoma mansoni assessed as motility reduction at 10 ug/ml after 120 hrs; format: functional; design: scale not given: the % may be the effect or the level left
Summary of the method: (§1)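 Adult worms were recovered from infected mice by portal perfusion with warm DMEM containing 2 mM L-glutamine, penicillin/streptomycin, 20 mM Hepes and heparin. Host red cells were removed and the worms moved to DMEM with 10% FCS, glutamine and antibiotics. Compounds were added from 10 mg/mL DMSO stocks. At 120 h, motility disturbances and morphological changes were scored.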

Schistosoma mansoni [2] = test: Antischistosomal activity against adult Schistosoma mansoni assessed as morphological changes at 10 ug/ml after 120 hrs; format: functional, organism-based; summary of the method: as §1
Schistosoma mansoni [3] = test: Antischistosomal activity in juvenile Schistosoma mansoni infected in mouse assessed as total worm reduction at 400 mg/kg, po after 28 days; format: functional; design: scale not given: the % may be the effect or the level left
Summary of the method: (§2)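 Mice were infected with about 80 cercariae on day 0. A single oral dose was given, dissolved or suspended in 3% ethanol/7% Tween 80 vehicle: groups of three mice on day 21 (juvenile) and groups of five on day 49 (adult). Mice were killed by CO₂ 28 days after treatment and dissected for total and female worm counts versus vehicle controls. Medians were compared by Kruskal–Wallis test.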

Schistosoma mansoni [4] = test: Antischistosomal activity in juvenile Schistosoma mansoni infected in mouse assessed as female worm reduction at 400 mg/kg, po after 28 days; format: functional; design: scale not given: the % may be the effect or the level left; summary of the method: as §2
Schistosoma mansoni [5] = test: Antischistosomal activity in adult Schistosoma mansoni infected in mouse assessed as total worm reduction at 400 mg/kg, po after 28 days; format: functional; design: scale not given: the % may be the effect or the level left; summary of the method: as §2
Schistosoma mansoni [6] = test: Antischistosomal activity in adult Schistosoma mansoni infected in mouse assessed as female worm reduction at 400 mg/kg, po after 28 days; format: functional; design: scale not given: the % may be the effect or the level left; summary of the method: as §2
Schistosoma mansoni [7] = test: Antischistosomal activity in juvenile Schistosoma mansoni infected in mouse assessed as total worm reduction at 200 mg/kg, po after 28 days; format: functional; design: scale not given: the % may be the effect or the level left
Summary of the method: (§3)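 Mice infected with ca. 80 S. mansoni cercariae on day 0; single oral dose given on day 21 post-infection (juvenile stage) in 3% ethanol/7% Tween 80 vehicle, groups of three mice. Sacrificed by CO₂ 28 days post-treatment and dissected; total and female worm reduction rates versus vehicle controls, Kruskal–Wallis test comparing medians.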

Schistosoma mansoni [8] = test: Antischistosomal activity in juvenile Schistosoma mansoni infected in mouse assessed as female worm reduction at 200 mg/kg, po after 28 days; format: functional; design: scale not given: the % may be the effect or the level left; summary of the method: as §3
Liver microsomes = test: Metabolic stability in human liver microsomes at 1 uM after 120 mins by LC-MS/MS; format: ADME, Microsome; settings: 2 h
Summary of the method: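 Compound at 1 µM was incubated at 37 °C with 0.5 mg/mL microsomes. Reactions were started with an NADPH-regenerating system and stopped with ice-cold MeOH. Loss of parent compound over 120 min was followed by LC–MS/MS.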

Schistosoma mansoni [9] = test: Antischistosomal activity against adult Schistosoma mansoni; format: functional, organism-based

Row | Stability (Liver microsomes) | IC50 (Schistosoma mansoni [9]) [µg/mL] | SMILES | Activity (Schistosoma mansoni [1]) [%] | Activity (Schistosoma mansoni [2]) | Activity (Schistosoma mansoni [3]) [%] | Activity (Schistosoma mansoni [4]) [%] | Activity (Schistosoma mansoni [5]) [%] | Activity (Schistosoma mansoni [6]) [%] | Activity (Schistosoma mansoni [7]) [%] | Activity (Schistosoma mansoni [8]) [%]
1 |  |  | O=C(N1CCCCC1)N1CC(=O)N2CCc3ccccc3C2C1 (stereo not drawn) | 38 | Active | 27 | 34 | 1 | 9 |  | 
2 |  |  | O=C1CN(C(=O)[C@H]2CC[C@]3(CC2)OO[C@]2(O3)C3CC4CC(C3)CC2C4)CC2c3ccccc3CCN12 (stereo partly drawn) | 0 | inactive | 0 | 0 | 0 | 0 |  | 
3 |  |  | O=C(N1CCNCC1)N1CC(=O)N2CCc3ccccc3C2C1 (stereo not drawn) | 0 | inactive | 25 | 23 | 0 | 0 |  | 
4 |  |  | O=C1CCC(C(=O)N2CC(=O)N3CCc4ccccc4C3C2)CC1 (racemic) | 0 | Active | 25 | 41 | 79 | 81 |  | 
5 |  |  | O=C1CN(C(=O)[C@H]2CC[C@]3(CC2)OO[C@]2(O3)C3CC4CC(C3)CC2C4)CCN1 | 0 | inactive |  |  | 1 | 13 | 85 | 85
6 | Stable |  | O=C(C1CCC(F)(F)CC1)N1CC(=O)N2CCc3ccccc3C2C1 (stereo not drawn) | 25 | Active | 38 | 44 | 40 | 39 |  | 
7 |  | 0.37 (≈ 1.18 µM) | O=C(C1CCCCC1)N1CC(=O)N2CCc3ccccc3C2C1 (stereo not drawn) [PRAZIQUANTEL] | 100 | Active | 7 | 18 | 96 | 98 |  | 
8 |  |  | O=C(N1CCOCC1)N1CC(=O)N2CCc3ccccc3C2C1 (stereo not drawn) | 0 | inactive | 14 | 22 | 0 | 0 |  | 
9 | Stable |  | O=C(N1CCC(F)(F)CC1)N1CC(=O)N2CCc3ccccc3C2C1 (stereo not drawn) | 0 | inactive | 38 | 38 | 12 | 0 |  | 
10 |  |  | O=C1CN(C(=O)C23CC4CC(CC(C4)C2)C3)CC2c3ccccc3CCN12 (stereo not drawn) | 0 | inactive | 42 | 56 | 0 | 0 |  | 

Reference: ChEMBL document CHEMBL1156158, “Praziquantel analogs with activity against juvenile Schistosoma mansoni” (Bioorg Med Chem Lett, 2010)
